Reference: ChEMBL document CHEMBL3734720, “Synthesis of thiophene-thiosemicarbazone derivatives and evaluation of their in vitro and in vivo antitumor activities” (Eur J Med Chem, 2015)

Columns and labels:
[1] = Antiproliferative activity against human HaCaT cells assessed as growth inhibition after 48 hrs by SRB assay; type: cell-based
How it was run: (§1)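 Cells exposed 48 h at 37 °C, 5% CO2 to 0.25, 2.5, 25 and 250 µg/mL in DMSO/RPMI (final DMSO 0.1%); doxorubicin standard at 0.025–25 µg/mL. Plates fixed with 50% TCA before (T0) and after treatment; protein content read by sulforhodamine B at 540 nm. GI50 (µM) from nonlinear regression of concentration–response curves; triplicate.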

786-0 [2] = assay: Cell cycle arrest in human 786-0 cells assessed as reduction in G1 phase at 25 uM after 24 hrs by propidium iodide based flow cytometric analysis (reference value: 46.7 +/- 0.8%); type: functional; design: scale not given: the % may be the effect or the level left
786-0 [3] = assay: Cell cycle arrest in human 786-0 cells assessed as accumulation at G2/M phase at 25 uM after 24 hrs by propidium iodide based flow cytometric analysis (reference value: 35.7 +/- 0.9%); type: functional
[4] = Antitumor activity against mouse EAT implanted in Balb/C mouse assessed as change in paw volume at 100 mg/kg, po administered on day 3 post tumor inoculation measured on day 3 by plethysmometer analysis (reference value: 40.2 +/- 7.0%); type: functional
[5] = Antitumor activity against mouse EAT implanted in Balb/C mouse assessed as change in paw volume at 300 mg/kg, po administered on day 3 post tumor inoculation measured on day 3 by plethysmometer analysis (reference value: 40.2 +/- 7.0%); type: functional
[6] = Antitumor activity against mouse EAT implanted in Balb/C mouse assessed as change in paw volume at 300 mg/kg, po administered on day 3 post tumor inoculation measured on day 9 by plethysmometer analysis (reference value: 95.5 +/- 5.2%); type: functional
[7] = Antitumor activity against mouse EAT implanted in Balb/C mouse assessed as change in paw volume at 300 mg/kg, po administered on day 3 post tumor inoculation measured on day 12 by plethysmometer analysis (reference value: 125.5 +/- 7.5%); type: functional
786-0 [8] = assay: Antiproliferative activity against human 786-0 cells assessed as growth inhibition after 48 hrs by SRB assay; type: functional; details: 786-0, 48 h; how it was run: as §1
NCI-H460 = assay: Antiproliferative activity against human NCI-H460 cells assessed as growth inhibition after 48 hrs by SRB assay; type: functional; details: NCI-H460, 48 h; how it was run: as §1

SMILES: S=C(N/N=C/c1cccs1)Nc1ccc(Br)cc1
- GI50 at 48 h [1]: 0.8 µM
- Activity (786-0 [2]): 44.9%
- Activity (786-0 [3]): 35.9%
- Activity [4]: 33.4%
- Activity [5]: 39.4%
- Activity [6]: 72.8%
- Activity [7]: 64%
- GI50 (786-0 [8]): 4.5 µM
- GI50 (NCI-H460): 4.7 µM
